The source made the active and inactive calls. No cut-off for these calls is given here.
Columns and labels:
[1] = Induction of alkylation in 5'-GGGAGA-3' single stranded DNA (unknown origin) at ssDNA to compound concentration ratio of 1:250M incubated for 1 hr by ESI-MS analysis
Outline: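 Single-stranded oligonucleotide incubated with the compound in 10 mM ammonium bicarbonate buffer, pH 8.3, at 37 °C. Aliquots were taken at intervals and extracted three times with ethyl acetate, then centrifuged. The aqueous phase was analysed by flow-injection ESI(−) HRMS in 50:50 water/acetonitrile with 0.1% formic acid. Run in triplicate.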

[2] = Drug metabolism assessed as Cu2+-mediated compound decomposition by measuring aniline formation at 33 uM measured at 1 min interval for 30 mins by UV-Vis spectrophotometric analysis
Outline: (§1)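 Decomposition monitored by UV-Vis spectroscopy in methanolic solutions containing Cu2+ or Zn2+.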

[3] = Drug metabolism assessed as Zn2+-mediated compound decomposition by measuring aniline formation at 33 uM measured at 30 mins interval for 12 hrs by UV-vis spectrophotometric analysis; outline: as §1
[4] = target: T1, Histone deacetylase (Homo sapiens) (UniProt Q13547+O15379+Q9UBN7+Q92769+Q9UQL6+Q8WUI4+Q9BY41+Q96DB2+P56524+Q9UKV0+Q969S8); experiment: Inhibition of HDAC in human HeLa nuclear extract assessed as enzyme residual activity at 6.25 uM using Boc-Lys(acetyl)-AMC as substrate and measured after 15 mins by fluorescence assay relative to control; type: cell-free
Outline: (§2)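 Fluorometric HDAC activity kit with HeLa nuclear extract as enzyme source; compounds from 20 mM DMSO stock, tested in duplicate. Deacetylated substrate treated with lysine developer; fluorescence read after 15 min at ex 360/em 460 nm.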

GL261 [5] = experiment: Cytotoxicity against mouse GL261 cells assessed as reduction in cell viability at 0.1 to 100 uM incubated for 48 hrs by MTS assay; type: functional, cell-based
[6] = Stability of the compound in PBS buffer at pH 7.4 assessed as half life by HPLC analysis; type: physicochemical
[7] = Stability in 80% human plasma assessed as half life by HPLC analysis; type: ADME, cell-free
Outline: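 Plasma pooled from 13 donors (heparin), stored at −18 °C, thawed slowly, diluted to 80% v/v with 10 mM PBS pH 7.4 at 37 °C; compound added from 10 mM acetonitrile stock; aliquots taken over time, centrifuged 12000 rpm 10 min, supernatant analyzed by HPLC for half-life; duplicate or triplicate runs.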

[8] = target: T1, Histone deacetylase (Homo sapiens); experiment: Inhibition of HDAC in human HeLa nuclear extract assessed as enzyme residual activity at 25 uM using Boc-Lys(acetyl)-AMC as substrate and measured after 15 mins by fluorescence assay relative to control; type: cell-free; outline: as §2
[9] = target: T1, Histone deacetylase (Homo sapiens); experiment: Inhibition of HDAC in human HeLa nuclear extract assessed as enzyme residual activity at 100 uM using Boc-Lys(acetyl)-AMC as substrate and measured after 15 mins by fluorescence assay relative to control; type: cell-free; outline: as §2
[10] = Octanol-phosphate buffered saline distribution coefficient, log D of compound at pH 7.4 at 1 mg shake for 30 mins and measured after 48 hrs by HPLC analysis; type: physicochemical
[11] = Drug metabolism assessed as Zn2+-mediated compound decomposition by measuring aniline formation 33 uM measured at 1 min interval for 30 mins by UV-Vis spectrophotometric analysis; outline: as §1
GL261 [12] = experiment: Cytotoxicity against mouse GL261 cells assessed as reduction in cell viability incubated for 48 hrs by MTS assay; type: functional, cell-based; conditions: GL261, 48 h
GL261 [13] = experiment: Induction of apoptosis in mouse GL261 cells assessed as increase in early apoptotic cells at 10 uM incubated for 48 hrs by annexinV-PE/7-AAD staining based flow cytometric analysis; type: functional, cell-based
Outline: (§3)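 GL261 cells exposed 48 h; trypsinized adherent cells combined with medium cells, pelleted, resuspended in PBS/1% BSA, stained with annexin V-PE/7-AAD; flow cytometry gating viable (both negative), early apoptotic (annexin+/7-AAD−), late apoptotic/dead (both positive); two readings per sample; three independent experiments in duplicate.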

SH-SY5Y [14] = experiment: Induction of apoptosis in human SH-SY5Y cells assessed as increase in late necrotic cells at 10 uM incubated for 48 hrs by annexinV-PE/7-AAD staining based flow cytometric analysis; type: functional, cell-based
Outline: (§4)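 SH-SY5Y cells grown on poly-D-lysine/laminin, differentiated 7 days with 10 µM retinoic acid, then exposed 48 h. Adherent plus floating cells pooled, resuspended in PBS/1% BSA, stained annexin V-PE/7-AAD and counted by flow cytometry into viable, early apoptotic, late apoptotic/necrotic; two readings per sample; three independent experiments in duplicate.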

SH-SY5Y [15] = experiment: Induction of apoptosis in human SH-SY5Y cells assessed as reduction in cell viability at 10 uM incubated for 48 hrs by annexinV-PE/7-AAD staining based flow cytometric analysis; type: functional; outline: as §4
GL261 [16] = experiment: Induction of morphological changes in mouse GL261 cells assessed as increase in cell circularity at 10 uM incubated for 48 hrs by Hoechst 33258 staining based fluorescence microscopic analysis; type: functional
Outline: (§5)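 After 48 h exposure, GL261 cells on coverslips fixed in 4% paraformaldehyde, permeabilized (0.1% Triton X-100), blocked 30 min, stained with Alexa Fluor-594 phalloidin and Hoechst 33258; ten random fields at 630×; circularity (4π·area/perimeter²) and aspect ratio traced manually on ≥120 cells per condition; three independent experiments.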

GL261 [17] = experiment: Induction of apoptosis in mouse GL261 cells assessed as increase in necrotic cells at 10 uM incubated for 48 hrs by annexinV-PE/7-AAD staining based flow cytometric analysis; type: functional, cell-based; outline: as §3
GL261 [18] = experiment: Induction of apoptosis in mouse GL261 cells assessed as increase in late apoptotic cells at 10 uM incubated for 48 hrs by annexinV-PE/7-AAD staining based flow cytometric analysis; type: functional, cell-based; outline: as §3
SH-SY5Y [19] = experiment: Induction of apoptosis in human SH-SY5Y cells assessed as increase in early apoptotic cells at 10 uM incubated for 48 hrs by annexinV-PE/7-AAD staining based flow cytometric analysis; type: functional, cell-based; outline: as §4
GL261 [20] = experiment: Induction of apoptosis in mouse GL261 cells assessed as reduction in cell viability at 10 uM incubated for 48 hrs by annexinV-PE/7-AAD staining based flow cytometric analysis; type: functional; outline: as §3
GL261 [21] = experiment: Antiinvasive activity in mouse GL261 cells assessed as reduction in cell migration at 10 uM preincubated for 48 hrs and measured after 6 hrs by giemsa staining based Boyden chamber assay; type: functional
GL261 [22] = experiment: Induction of morphological changes in mouse GL261 cells assessed as decrease in cell aspect ratio at 10 uM incubated for 48 hrs by Hoechst 33258 staining based fluorescence microscopic analysis; type: functional; outline: as §5
[23] = target: T1, Histone deacetylase (Homo sapiens); experiment: Inhibition of HDAC in human HeLa nuclear extract assessed as enzyme residual activity at 1 uM using Boc-Lys(acetyl)-AMC as substrate and measured after 15 mins by fluorescence assay relative to control; type: cell-free; outline: as §2
[24] = target: T1, Histone deacetylase (Homo sapiens); experiment: Inhibition of HDAC in human HeLa nuclear extract assessed as enzyme residual activity at 100 nM using Boc-Lys(acetyl)-AMC as substrate and measured after 15 mins by fluorescence assay relative to control; type: cell-free; outline: as §2
[25] = target: T1, Histone deacetylase (Homo sapiens); experiment: Inhibition of HDAC in human HeLa nuclear extract assessed as enzyme residual activity at 10 nM using Boc-Lys(acetyl)-AMC as substrate and measured after 15 mins by fluorescence assay relative to control; type: cell-free; outline: as §2

| SMILES | Activity [4] | half-life [6] | half-life [7] | Activity [8] | Activity [9] | logD at 30 min [10] | IC50 (GL261 [12]) | other results |
| --- | --- | --- | --- | --- | --- | --- | --- | --- |
| CN=NNc1ccc(C#N)cc1 |  |  |  |  |  |  |  | Activity [1]: Active; Drug metabolism [2]: Metabolite detected; Drug metabolism [3]: Metabolite detected |
| CCCC(=O)N(C)/N=N/c1ccc(C#N)cc1 | 97.1% | > 40 h | 15.2 h | 72.5% | 54.9% | 3.19 | > 100 µM | Activity (GL261 [5]): inactive; Drug metabolism [2]: Metabolite not detected; Drug metabolism [11]: Metabolite not detected |
| CCC(CC)C(=O)N(C)/N=N/c1ccc(C#N)cc1 | 97.7% | > 40 h | > 40 h | 97.2% | 95.1% | 3.76 | > 100 µM | Activity (GL261 [5]): inactive |
| CCOC(=O)c1ccc(/N=N/NC)cc1 |  |  |  |  |  |  |  | Drug metabolism [2]: Metabolite detected; Drug metabolism [3]: Metabolite detected |
| CCCC(CCC)C(=O)N(C)/N=N/c1ccc(C(N)=O)cc1 | 90.5% | > 40 h | > 40 h | 91.6% | 79.8% | 3.68 | 11.9 µM | Activity (GL261 [13]): Active; Activity (SH-SY5Y [14]): Active; Activity (SH-SY5Y [15]): Active; Activity (GL261 [16]): Active; Activity (GL261 [17]): Active; Activity (GL261 [18]): Active; Activity (SH-SY5Y [19]): Active; Activity (GL261 [20]): Active; Activity (GL261 [21]): Active; Activity (GL261 [22]): Active |
| CCCC(CCC)C(=O)N(C)/N=N/c1ccc(Br)cc1 | 98.9% | 30.4 h | > 40 h | 95.6% | 82.5% | 4.81 | 80.6 µM |  |
| CC(C)C(=O)N(C)/N=N/c1ccc(C#N)cc1 | 95.9% | > 40 h | 13.9 h | 92.7% | 77.6% | 2.95 | > 100 µM | Activity (GL261 [5]): inactive |
| Cn1nnc2c(C(N)=O)ncn2c1=O [TEMOZOLOMIDE] |  | 2 h |  |  |  |  | > 100 µM | Activity (SH-SY5Y [14]): Active; Activity (SH-SY5Y [15]): Active; Activity (GL261 [16]): inactive; Activity (SH-SY5Y [19]): Active; Activity (GL261 [21]): Active; Activity (GL261 [22]): inactive |
| CCCC(CCC)C(=O)N(C)/N=N/c1ccc(C(=O)OCC)cc1 | 88.3% | 34.1 h | > 40 h | 79.8% | 55.3% | 4.95 | > 100 µM | Drug metabolism [2]: Metabolite not detected; Drug metabolism [11]: Metabolite not detected |
| CCCC(CCC)C(=O)N(C)/N=N/c1ccc(C)cc1 | 94.5% | 31.3 h | > 40 h | 93.5% | 89% | 4.98 | > 100 µM |  |
| O=C(/C=C/c1ccc2c(c1)C(=O)CC1(CCN(Cc3ccccc3)CC1)C2)NO |  |  |  |  |  |  |  | Activity [23]: 10.9%; Activity [24]: 52.4%; Activity [25]: 91% |
| CCCC(CCC)C(=O)N(C)/N=N/c1ccc(C(=O)OC)cc1 | 92.9% | 31.4 h | > 40 h | 97.3% | 92.7% | 4.7 | 6.7 µM | Activity (GL261 [13]): Active; Activity (SH-SY5Y [14]): Active; Activity (SH-SY5Y [15]): Active; Activity (GL261 [16]): Active; Activity (SH-SY5Y [19]): Active; Activity (GL261 [20]): Active; Activity (GL261 [21]): Active; Activity (GL261 [22]): Active |
| CCCC(CCC)C(=O)N(C)/N=N/c1ccc(C(C)=O)cc1 | 98.6% | > 40 h | > 40 h | 94.8% | 85.8% | 4.56 | 47 µM |  |
| CCCC(CCC)C(=O)N(C)/N=N/c1ccc(Cl)cc1 | 93% | 27.3 h | > 40 h | 85.8% | 66.4% | 4.62 | 58.4 µM |  |
